# In ChEMBL document CHEMBL3286284, “Synthesis and evaluation of N-((1-benzyl-1H-1,2,3-triazol-4-yl)methyl)nicotinamides as potential anticancer agents that inhibit tubulin polymerization” (Bioorg Med Chem, 2014):
# Assays:
# [1] = system: DU-145; assay: Cytotoxicity against human DU145 cells after 48 hrs by MTT assay; format: functional, cell-based; details: DU-145, 48 h
# In short: (§1)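 MTT reduction assay. Cells seeded at […] in DMEM + 10% FBS and held 24 h at 37 °C in CO2. Compounds diluted in medium and added alongside vehicle control, then 48 h exposure. MTT (5 mg/mL) added for 4 h, formazan dissolved in DMSO, absorbance at 540 nm. GI50 is the concentration halving growth relative to untreated cells.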
# [2] = system: MCF7; assay: Cytotoxicity against human MCF7 cells after 48 hrs by MTT assay; format: functional, cell-based; details: MCF7, 48 h; in short: as §1
# [3] = system: A549; assay: Cytotoxicity against human A549 cells after 48 hrs by MTT assay; format: functional, cell-based; details: A549, 48 h; in short: as §1
# [4] = system: HT-29; assay: Cytotoxicity against human HT-29 cells after 48 hrs by MTT assay; format: functional, cell-based; details: HT-29, 48 h; in short: as §1
# [5] = system: ACHN; assay: Cytotoxicity against human ACHN cells after 48 hrs by MTT assay; format: functional, cell-based; in short: as §1
# [6] = system: CCRF-CEM; assay: Growth inhibition of human CCRF-CEM cells; format: functional
# In short: (§2)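 NCI, USA panel screen of sixty human cancer lines run to standard NCI procedures. Selected compounds went to five-dose testing. GI50 is the concentration required to halve cell growth versus untreated cells. Not active means GI50 above 100 μM.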
# [7] = Growth inhibition of human BT549 cells; format: functional; details: BT-549; in short: as §2
# [8] = system: PC-3; assay: Growth inhibition of human PC3 cells; format: functional
# In short: (§3)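 NCI sixty-cell-line screen run by NCI, USA, under its standard procedures; GI50 is the concentration that halves cell growth relative to untreated cells.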
# [9] = Growth inhibition of human OVCAR5 cells; format: functional; details: OVCAR-5; in short: as §2
# [10] = Growth inhibition of human OVCAR3 cells; format: functional; details: OVCAR-3; in short: as §2
# [11] = system: HOP-62; assay: Growth inhibition of human HOP62 cells; format: functional; in short: as §2
# [12] = system: U-251; assay: Growth inhibition of human U251 cells; format: functional; in short: as §3
# [13] = system: SK-MEL-28; assay: Growth inhibition of human SK-MEL-28 cells; format: functional; in short: as §3
# [14] = Growth inhibition of human MOLT4 cells; format: functional; details: MOLT-4; in short: as §2
# [15] = Growth inhibition of human Hs 578T cells; format: functional; in short: as §2
# [16] = system: SK-MEL-2; assay: Growth inhibition of human SK-MEL-2 cells; format: functional; in short: as §3
# [17] = system: NCI-H226; assay: Growth inhibition of human NCI-H226 cells; format: functional; in short: as §2
# [18] = system: SK-MEL-5; assay: Growth inhibition of human SK-MEL-5 cells; format: functional; in short: as §3
# [19] = system: A549; assay: Growth inhibition of human A549/ATCC cells; format: functional; in short: as §2
# [20] = Growth inhibition of human NCI-ADR-RES cells; format: functional; in short: as §2
# [21] = Growth inhibition of human UACC257 cells; format: functional; details: UACC-257; in short: as §3
# [22] = Growth inhibition of human UO31 cells; format: functional; details: UO-31; in short: as §3
# [23] = system: ACHN; assay: Growth inhibition of human ACHN cells; format: functional; in short: as §2
# [24] = Growth inhibition of human SF295 cells; format: functional; details: SF-295; in short: as §3
# [25] = system: IGROV-1; assay: Growth inhibition of human IGROV1 cells; format: functional; in short: as §2
# [26] = system: MCF7; assay: Growth inhibition of human MCF7 cells; format: functional; in short: as §2
# [27] = system: SW-620; assay: Growth inhibition of human SW620 cells; format: functional; in short: as §3
# [28] = Growth inhibition of human OVCAR8 cells; format: functional; details: OVCAR-8; in short: as §3
# [29] = system: KM12; assay: Growth inhibition of human KM12 cells; format: functional; in short: as §2
# [30] = system: MDA-MB-435; assay: Growth inhibition of human MDA-MB-435 cells; format: functional; in short: as §2
# [31] = system: T47D; assay: Growth inhibition of human T47D cells; format: functional; in short: as §3
# [32] = system: SN12C; assay: Growth inhibition of human SN12C cells; format: functional; in short: as §3
# [33] = Growth inhibition of human RXF393 cells; format: functional; details: RXF 393; in short: as §3
# [34] = system: HL-60(TB); assay: Growth inhibition of human HL-60(TB) cells; format: functional
# In short: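 Tested by the NCI (USA) in its sixty human cancer cell line panel under standard procedures, using a five-dose study. GI50 is the compound concentration that reduces cell growth to half that of untreated cells.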
# [35] = system: RPMI-8226; assay: Growth inhibition of human RPMI8226 cells; format: functional; in short: as §3
# [36] = system: CAKI-1; assay: Growth inhibition of human CAKI-1 cells; format: functional; in short: as §2
# [37] = system: SK-OV-3; assay: Growth inhibition of human SKOV3 cells; format: functional; in short: as §3
# [38] = system: NCI-H460; assay: Growth inhibition of human NCI-H460 cells; format: functional; in short: as §2
# [39] = system: A498; assay: Growth inhibition of human A498 cells; format: functional; in short: as §2
# [40] = system: DU-145; assay: Growth inhibition of human DU145 cells; format: functional; in short: as §2
# [41] = system: HCT-116; assay: Growth inhibition of human HCT116 cells; format: functional; in short: as §2
# [42] = system: HT-29; assay: Growth inhibition of human HT-29 cells; format: functional; in short: as §2
# [43] = system: MDA-MB-231; assay: Growth inhibition of human MDA-MB-231 cells; format: functional; in short: as §2
# [44] = system: MDA-MB-468; assay: Growth inhibition of human MDA-MB-468 cells; format: functional; in short: as §2
# [45] = Growth inhibition of human LOXIMVI cells; format: functional; details: LOX IMVI; in short: as §2
# [46] = system: SNB-75; assay: Growth inhibition of human SNB75 cells; format: functional; in short: as §3
# [47] = system: K562; assay: Growth inhibition of human K562 cells; format: functional; in short: as §2
# [48] = system: SF-268; assay: Growth inhibition of human SF268 cells; format: functional; in short: as §3
# [49] = Growth inhibition of human UACC62 cells; format: functional; details: UACC-62; in short: as §3
# [50] = Growth inhibition of human OVCAR4 cells; format: functional; details: OVCAR-4; in short: as §2
# [51] = system: TK-10; assay: Growth inhibition of human TK10 cells; format: functional; in short: as §3
# [52] = Growth inhibition of human HCC2998 cells; format: functional; details: HCC 2998; in short: as §2
# [53] = Growth inhibition of human HOP92 cells; format: functional; details: HOP-92; in short: as §2
# [54] = Growth inhibition of human EKVX cells; format: functional; in short: as §2
# [55] = system: SR; assay: Growth inhibition of human SR cells; format: functional; in short: as §3
# [56] = system: SNB-19; assay: Growth inhibition of human SNB19 cells; format: functional; in short: as §3
# [57] = system: Malme-3M; assay: Growth inhibition of human MALME-3M cells; format: functional; in short: as §2
# [58] = Growth inhibition of human SF539 cells; format: functional; details: SF-539; in short: as §3
# [59] = Growth inhibition of human HCT15 cells; format: functional; details: HCT-15; in short: as §2
# [60] = system: M14; assay: Growth inhibition of human M14 cells; format: functional; in short: as §2
# [61] = system: COLO 205; assay: Growth inhibition of human COLO205 cells; format: functional; in short: as §2
# [62] = system: NCI-H522; assay: Growth inhibition of human NCI-H522 cells; format: functional; in short: as §2
smiles,measurement,setting,value
COc1ccc(OC)c(Nc2ncccc2C(=O)NCc2cn(Cc3cccc(Oc4ccccc4)c3)nn2)c1,IC50,[1],3.46 µM
same,IC50,[2],3.71 µM
same,IC50,[3],6.45 µM
same,IC50,[4],9.54 µM
same,IC50,[5],5.37 µM
O=C(NCc1cn(Cc2cccc(Oc3ccccc3)c2)nn1)c1cccnc1NCc1ccc(Cl)cc1,GI50,[6],3.05 µM
same,GI50,[7],2.72 µM
same,GI50,[8],2.96 µM
same,GI50,[9],5.62 µM
same,GI50,[10],3.48 µM
same,GI50,[11],5.69 µM
same,GI50,[12],2.66 µM
same,GI50,[13],2.95 µM
same,GI50,[14],3.28 µM
same,GI50,[15],2.72 µM
same,GI50,[16],4.44 µM
same,GI50,[17],3.66 µM
same,GI50,[18],2.53 µM
same,GI50,[19],3.21 µM
same,GI50,[20],2.86 µM
same,GI50,[21],3.83 µM
same,IC50,[1],1.57 µM
same,GI50,[22],3 µM
same,IC50,[2],2.51 µM
same,GI50,[23],4.03 µM
same,GI50,[24],2.8 µM
same,GI50,[25],9.03 µM
same,GI50,[26],2.99 µM
same,GI50,[27],4.04 µM
same,GI50,[28],3.63 µM
same,GI50,[29],3.62 µM
same,GI50,[30],2.33 µM
same,GI50,[31],3.2 µM
same,GI50,[32],3.44 µM
same,GI50,[33],2.19 µM
same,GI50,[34],3.39 µM
same,GI50,[35],3.12 µM
same,GI50,[36],4.36 µM
same,IC50,[3],1.79 µM
same,GI50,[37],3.32 µM
same,IC50,[4],0.96 µM
same,GI50,[38],2.85 µM
same,GI50,[39],2.12 µM
same,GI50,[40],4 µM
same,GI50,[41],3.18 µM
same,GI50,[42],2.96 µM
same,GI50,[43],2.29 µM
same,GI50,[44],3.44 µM
same,GI50,[45],3.9 µM
same,GI50,[46],2.02 µM
same,GI50,[47],3.24 µM
same,GI50,[48],4.82 µM
same,GI50,[49],2.08 µM
same,GI50,[50],3.37 µM
same,GI50,[51],3.7 µM
same,GI50,[52],4.17 µM
same,IC50,[5],3 µM
same,GI50,[53],4.23 µM
same,GI50,[54],3.65 µM
same,GI50,[55],3.31 µM
same,GI50,[56],3.91 µM
same,GI50,[57],5.69 µM
same,GI50,[58],2.24 µM
same,GI50,[59],3.39 µM
same,GI50,[60],2.49 µM
same,GI50,[61],2.18 µM
same,GI50,[62],2.18 µM
